Published values of several laboratories.
Each line is one published result; the experiments were not run side by side.
Target: Protein kinase C eta type (PRKCH, Homo sapiens, UniProt P24723)

`N[C@@H]1CCN(c2nccc(-c3cnn4ncccc34)n2)C1` gave a remaining binding of 100% (binding; 1 µM).
`COc1ncc2cc3ccccc3nc2c1C#N` has a remaining binding of 90% (cell-free assay; competition with immobilised ligand; 5 µM).
`C[C@@H]1CN(c2cc(-c3n[nH]c4ccc(OC5(C)CC5)cc34)ncn2)C[C@H](C)O1` has a remaining binding of 92% (cell-free assay; competition with immobilised ligand; 0.1 µM).
With `CC1CCCN1c1nccc(-c2cnn3ncccc23)n1` (stereo not shown) the remaining binding was 100% (binding; 1 µM).
The remaining binding of `CN(C)CC#Cc1ccc(OCCCc2sc(N3CCc4cccc(C(=O)Nc5nc6ccccc6s5)c4C3)nc2C(=O)O)c(F)c1` is reported as 74% (cell-free assay; competition with immobilised ligand; 1 µM).
The remaining binding of `O=C(Nc1c[nH]nc1C(=O)NC1CCNCC1)c1cc(F)cc(F)c1` is reported as 73% (binding; competition with immobilised ligand; 1 µM).
With `COc1ccc2c(c1)O[C@@H](c1ccc(OC)c(OC)c1)C[C@H]2NC(=O)C1(c2ccc3c(c2)OC(F)(F)O3)CC1` the remaining binding was 96% (cell-free assay; competition with immobilised ligand; 1 µM).
`Nc1ncc2c(n1)-c1c([nH]c3ccc(C#CC4CC4)cc13)CCCC2` has a remaining binding of 100% (binding; competition with immobilised ligand; 1 µM).
With `O=C(c1ccc(Nc2ncc(Cl)c(-c3ccc(Cl)s3)n2)cc1)N1CCC(N2CCCC2)CC1` the remaining binding was 46% (binding; competition with immobilised ligand; 1 µM).
`COc1ccnn2ncc(-c3ccnc(N(C)C)n3)c12` has a remaining binding of 92% (binding; 1 µM).
`CNC(=O)[C@@H]1CC[C@@H](n2c(-c3ccc4cnccc4c3)nc3ccc(C(=O)NCc4cccc(C(N)=O)c4)cc32)C1` has a remaining binding of 100% (binding; competition with immobilised ligand; 1 µM).
`O=C(c1ccc(Nc2nccc(-c3cc4ccccc4s3)n2)cc1)N1CCC(N2CCCC2)CC1` gave a remaining binding of 74% (binding; competition with immobilised ligand; 1 µM).
The remaining binding of `C=CC(=O)N1CCC(C(=O)NCC(=O)N2CCN(c3nc(-c4cnc(N)nc4C(F)F)nc(N4CCOCC4)n3)CC2)CC1` is reported as 100% (binding; competition with immobilised ligand; 1 µM).
The remaining binding of `Cn1nc(C(=O)NCc2ccc(C(=O)O)cc2)cc1-c1ccc2[nH]ccc2c1` is reported as 84% (cell-free assay; competition with immobilised ligand; 0.1 µM).
For `C[C@@H](c1ccc(-n2cnc3c(N)ncnc32)cc1)N1CCc2nn(C)c(Cc3ccccc3)c2C1=O`, the remaining binding was 100% (binding; competition with immobilised ligand; 0.1 µM).
With `O=C(Nc1cnc(Oc2ccc(F)cc2)nc1)N1CCc2ncccc2[C@@H]1c1ccc(F)cc1` the remaining binding was 76% (cell-free assay; competition with immobilised ligand; 1 µM).
`CN(C)c1nccc(-c2cnn3ncccc23)n1` gave a remaining binding of 100% (binding; 1 µM).
The remaining binding of `CN(C)c1ncnc(-c2ccc3nc(Nc4cc(CN5CCN(C(=O)CC(F)(F)F)CC5)ccn4)[nH]c3c2)c1Cl` is reported as 100% (cell-free assay; competition with immobilised ligand; 1 µM).
With `Cc1cnn2ncc(-c3ccnc(N(C)C)n3)c2c1` the remaining binding was 100% (binding; 1 µM).
`CCCCN(CCCC)C(=O)CN1C[C@H](c2cc(OC)c3c(c2)OCO3)[C@@H](C(=O)O)[C@@H]1CC(C)(C)CCC` has a remaining binding of 100% (cell-free assay; competition with immobilised ligand; 1 µM).
The remaining binding of `O=C(c1ccc(Nc2ncc(Cl)c(-c3cc4ccccc4s3)n2)cc1)N1CCC(N2CCCC2)CC1` is reported as 12% (binding; competition with immobilised ligand; 1 µM).
For `c1cnn2ncc(-c3ccnc(N4CCC45COC5)n3)c2c1`, the remaining binding was 88% (binding; 1 µM).
